“And” between values parts separate entries of the source, which are not always exact repeats. Equal entries are not always repeated.
Assays:
[1] = Calculated LD50 on mice, extrapolated from zebrafish embryo LC50; conditions: mouse
[2] = tested on: bloodstream forms of T. brucei brucei; test: In vitro antitrypanosomal activity, bloodstream forms; format: cell-based, T. brucei brucei S427 (S16); conditions: for IC50: Trypanosoma brucei, 72 h, read-out: IC50 parasite T. brucei; for SI T. brucei: selectivity index IC50(MRC-5)/IC50(parasite)
Outline: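 Bloodstream forms were kept in HMI-9 with 10% hiFBS at 37 °C, 5% CO2. Parasites at 1 × 10^4/mL were exposed to increasing compound concentrations for 72 h under the same conditions. Proliferation was read by alamarBlue fluorescence (excitation 550, emission 590 nm), and IC50 was derived from this.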

L. major promastigotes = test: In vitro antileishmanial activity, promastigote drug susceptibility; format: cell-based, L. major (MHOM/IL/80/Friedlin); conditions: for SI L. major: selectivity index IC50(MRC-5)/IC50(parasite)
Outline: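 Promastigotes at 1 × 10^6/mL were cultured in modified RPMI-1640 with 10% hiFBS. They were exposed to increasing compound concentrations for 72 h at 28 °C. Proliferation was measured by MTT, with absorbance read at 540 nm.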

[3] = Acute toxicity assay on zebrafish embryos; format: in vivo, zebrafish (Danio rerio), strain AB; conditions: AB, zebrafish, in vivo
Outline: (§1)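 Embryos of strain AB were collected in E3 medium and sorted at 3 hpf, with 20 healthy embryos per condition. Medium was replaced by compound in 0.1% DMSO/E3, made from a 100 mM DMSO stock, at five log concentrations, either 0.01–100 μM or 0.1 μM–1 mM. Embryos were held at 28.5 °C from 3 to 96 hpf, and coagulated eggs were removed at 24 h. LC50 came from a sigmoidal fit of mortality. Controls were 0.1% DMSO in triplicate (repeat if mortality >20%) and DEAB at 0.1 μM–1 mM.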

zebrafish embryos = test: Acute toxicity assay on zebrafish embryos; format: in vivo, zebrafish (Danio rerio), strain AB; conditions: zebrafish embryos, 96 hpf; mortality score >20% assumed as the effect
Outline: as §1

P. falciparum [4] = test: In vitro antimalarial activity, [3H]-hypoxanthine incorporation; format: cell-based, P. falciparum (3D7 strain)
Outline: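 Infected erythrocytes were used at 1.5% final hematocrit and 0.6% parasitemia in RPMI 1640 with 10% AB human serum. Compounds were dissolved in DMSO and diluted in medium, with final DMSO ≤0.25%. After 48 h at 37 °C, 0.6 μCi [3H]-hypoxanthine was added per well for 18 h. Cells were harvested onto glass-fibre filters for scintillation counting. Uninfected-erythrocyte background was subtracted, and IC50 was taken as 50% growth inhibition.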

[5] = tested on: MRC-5 human nontumoral lung cell line; conditions: read-out: IC50 MRC-5; MRC-5 control cell line, MTT, 72 h; cited from earlier work
[6] = tested on: HT-29, MCF-7, and HeLa cancer cells; conditions: cited from earlier work
P. falciparum [7] = conditions: read-out: concentration inhibiting 50% growth of P. falciparum; cited from earlier work

For `CC(=O)N[C@@H]1[C@@H](O)[C@H](O)[C@@H](CO)O[C@H]1n1cc(CNc2cc3c4c(ccc5c4c2C(=O)N(CCCN(C)C)C5=O)C(=O)N(CCCN(C)C)C3=O)nn1` [Compound 2, β-glcNAc-NDI], the LD50 [1] was > 630 µmol/kg and > 607 mg/kg.

With `C[C@H]1O[C@@H](n2cc(CNc3cc4c5c(ccc6c5c3C(=O)N(CCCN(C)C)C6=O)C(=O)N(CCCN(C)C)C4=O)nn2)[C@H](O)[C@@H](O)[C@@H]1O` [Compound 3, β-6dglc-NDI] the LD50 [1] was 170 µmol/kg and 154 mg/kg.

For `CN(C)CCCN1C(=O)c2ccc3c4c(c(NCc5cn([C@@H]6O[C@H](CO)[C@@H](OC7O[C@H](CO)[C@@H](O)[C@H](O)[C@H]7O)[C@H](O)[C@H]6O)nn5)cc(c24)C1=O)C(=O)N(CCCN(C)C)C3=O.O=C(O)C(F)(F)F.O=C(O)C(F)(F)F` (stereo partly drawn) [Compound 4, β-malt-NDI], the IC50 [2] was 99 ± 10 nM, the “SI T. brucei” value [2] was 20.6 and the IC50 (L. major promastigotes; Leishmania major, 72 h, read-out: IC50 parasite L. major) was 921 ± 51 nM. For the same compound, the “SI L. major” value (L. major promastigotes) was 2.2, the LC50 at 96 hpf [3] was 190000 nM and the NOEC (zebrafish embryos) was 100 µM. For the same compound, the LD50 [1] was 190 µmol/kg and 206 mg/kg, the “SI P. falciparum” value (P. falciparum [4]; selectivity index IC50(MRC-5)/IC50(parasite)) was 5.5 and the IC50 [5] was 2040 ± 50 nM.

With `CN(C)CCCN1C(=O)c2ccc3c4c(c(NCc5cn(CCO[C@H]6O[C@H](CO)[C@@H](O)[C@H](O)[C@@H]6O)nn5)cc(c24)C1=O)C(=O)N(CCCN(C)C)C3=O` [Compound 5, α-manC2-NDI] the LD50 [1] was > 630 µmol/kg and > 609 mg/kg.

With `CN(C)CCCN1C(=O)c2ccc3c4c(c(NCc5cn(CCO[C@@H]6O[C@H](CO)[C@@H](O)[C@H](O)[C@H]6O)nn5)cc(c24)C1=O)C(=O)N(CCCN(C)C)C3=O` [Compound 6, β-glcC2-NDI] the IC50 [2] was 17 ± 9 nM, the “SI T. brucei” value [2] was 41.8 and the “SI L. major” value (L. major promastigotes) was 1.3. The LD50 [1] was > 630 µmol/kg and > 609 mg/kg, the “fold more active than compound 1, antitumor activity” value [6] was “approximately 10 fold” and the “fold more active than compound 1 against P. falciparum” value (P. falciparum [4]) was 5 fold.

In the case of `CCCNc1cc2c3c(ccc4c3c1C(=O)N(CCCN(C)C)C4=O)C(=O)N(CCCN(C)C)C2=O` [Compound 7, NDI-prop], the IC50 [2] is reported as 9 ± 1 nM, the “SI T. brucei” value [2] is reported as 40.0 and the “SI L. major” value (L. major promastigotes) is reported as 10.6. The LD50 [1] was 330 µmol/kg and 178 mg/kg.

In the case of `C[n+]1ccc(-c2c3nc(c(-c4cc[n+](C)cc4)c4ccc([nH]4)c(-c4cc[n+](C)cc4)c4nc(c(-c5cc[n+](C)cc5)c5ccc2[nH]5)C=C4)C=C3)cc1` [TMPyP4, reference compound], the IC50 [5] is given as greater than 25000 nM and the IC50 (P. falciparum [7]) is given as 5000 nM.

With `Cc1ccc(C(=O)Nc2ccc(S(=O)(=O)O)c3cc(S(=O)(=O)O)cc(S(=O)(=O)O)c23)cc1NC(=O)c1cccc(NC(=O)Nc2cccc(C(=O)Nc3cc(C(=O)Nc4ccc(S(=O)(=O)O)c5cc(S(=O)(=O)O)cc(S(=O)(=O)O)c45)ccc3C)c2)c1` [suramin, reference compound] the IC50 [2] was 38 ± 3 nM.

In the case of `Cc1oc2nc1-c1nc(co1)-c1nc(co1)-c1nc(co1)-c1nc(co1)-c1nc(co1)C1=NC(CS1)c1nc-2c(C)o1` (centres unmarked) [telomestatin], the IC50 (P. falciparum [7]) is given as 35000 nM.
